We go through 3 compounds from ChEMBL document CHEMBL4402517, “Rational modification of Mannich base-type derivatives as novel antichagasic compounds: Synthesis, in vitro and in vivo evaluation” (Bioorg Med Chem, 2019).

The nature of data set [1]: Toxicity in BALB/c mouse infected with Trypanosoma cruzi MHOM/Pe/2011/Arequipa;DTU 5 bloodstream trypomastigote assessed as decrease in serum aspartate aminotransferase level in chronic phase at 20 mg/kg/day, po administered for 5 consecutive days starting from day 70 post infection and measured at day 76 post infection relative to control. Conditions: in vivo. Further details: scale not given: the % may be the effect or the level left. The data set is classed as organism-based. The method, boiled down:
(§1)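 Female BALB/c mice (10–12 weeks, 14–20 g; groups of three) were infected i.p. with 5 × 10^5 Arequipa bloodstream trypomastigotes. Dosing was oral at 20 mg/kg/day for 5 days, from day 8 pi (acute) or day 70 pi (chronic), as a 2 mg/ml suspension in 5% DMSO/0.5% HPMC; controls received vehicle. Cyclophosphamide 200 mg/kg i.p. was given at day 80 pi. Serum was collected 2 days post-treatment and at necropsy by cardiac puncture and compared with infected untreated controls.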

The nature of data set [2]: Genotoxicity in Salmonella typhimurium TA1535 harboring pSK1002 assessed as umu gene induction at 0.004 mg/ml in presence of Sprague-Dawley rat liver S9 fraction metabolic activation by SOS/umu assay relative to control. In kind it is toxicity, subcellular. Conditions: salmonella enterica subsp. enterica serovar typhimurium, read-out: FC. The method in brief: (§2)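 umu induction in S. typhimurium TA1535/pSK1002, with or without S9 mix, in 96-well format. β-galactosidase read colorimetrically with ONPG substrate. Output given as relative units and induction factor (IF). The run is valid if positive controls reach IF ≥2. A compound counts as genotoxic at IF ≥2 at a concentration giving ≥80% bacterial survival.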

Data set [3] is described as follows: Genotoxicity in Salmonella typhimurium TA1535 harboring pSK1002 assessed as umu gene induction at 0.008 mg/ml in absence of Sprague-Dawley rat liver S9 fraction metabolic activation by SOS/umu assay relative to control. In kind it is toxicity. Conditions: salmonella enterica subsp. enterica serovar typhimurium, read-out: FC. The method in brief: as §2
For another data set, the system named is Trypanosoma cruzi. Briefly: Trypanocidal activity against Trypanosoma cruzi trypomastigote form infected in African green monkey Vero cells assessed as ratio of infected cells at 50 uM measured after 72 hrs by Giemsa staining based assay relative to control. In kind it is functional. The method, boiled down:
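Vero cells (1 × 10^4/well, on coverslips) were infected with trypomastigotes at MOI 10:1 for 24 h and washed three times with PBS. They were treated at 3.1, 6.25, 12.5, 25 and 50 µM for 72 h at 37 °C in 5% CO2. Infected cells were counted after Giemsa staining. Triplicates, two separate determinations.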

Data set [4] in a line: Toxicity in BALB/c mouse infected with Trypanosoma cruzi MHOM/Pe/2011/Arequipa;DTU 5 bloodstream trypomastigotes assessed as decrease in serum alkaline phosphatase level in chronic phase at 20 mg/kg/day, po administered for 5 consecutive days starting from day 70 post infection measured on day 100 post infection relative to control. Also noted: scale not given: the % may be the effect or the level left. Conditions: in vivo. In kind it is organism-based. The method, boiled down: as §1

Data set [5] can be described thus: Genotoxicity in Salmonella typhimurium TA1535 harboring pSK1002 assessed as survival at 0.031 mg/ml in presence of Sprague-Dawley rat liver S9 fraction metabolic activation by SOS/umu assay relative to control. The data set is classed as toxicity, subcellular. The note with it: salmonella enterica subsp. enterica serovar typhimurium, read-out: Survival. The method, boiled down:
(§3)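 Survival of S. typhimurium TA1535/pSK1002 exposed to a range of compound concentrations with or without S9 mix in 96-well format. Survival percentage measured as the cytotoxicity arm of the SOS/umu test. Concentrations with survival ≥80% are counted as non-cytotoxic.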

The nature of data set [6]: Toxicity in BALB/c mouse infected with Trypanosoma cruzi MHOM/Pe/2011/Arequipa;DTU 5 bloodstream trypomastigote assessed as decrease in serum lactate dehydrogenase level in chronic phase at 20 mg/kg/day, po administered for 5 consecutive days starting from day 70 post infection measured on day 100 post infection relative to control. The data set is classed as organism-based. The note with it: in vivo. Further details: scale not given: the % may be the effect or the level left. The method in brief: as §1

Data set [7] can be described thus: Genotoxicity in Salmonella typhimurium TA1535 harboring pSK1002 assessed as survival at 0.25 mg/ml in absence of Sprague-Dawley rat liver S9 fraction metabolic activation after by SOS/umu assay relative to control. The data set is classed as toxicity. Conditions: salmonella enterica subsp. enterica serovar typhimurium, read-out: Survival. The method in brief: as §3

Data set [8] in a line: Genotoxicity in Salmonella typhimurium TA1535 harboring pSK1002 assessed as survival at 0.063 mg/ml in presence of Sprague-Dawley rat liver S9 fraction metabolic activation by SOS/umu assay relative to control. The data set is classed as toxicity, subcellular. The note with it: salmonella enterica subsp. enterica serovar typhimurium, read-out: Survival. The method in brief:
as §3

Data set [9] in a line: Inhibition of Trypanosoma cruzi MHOM/Pe/2011/Arequipa;DTU 5 epimastigote Fe-SOD. The method in brief: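 Fe-SOD excreted by exponentially growing T. cruzi Arequipa epimastigotes cultured in supplemented MTL at 28 °C. Protein quantified by Bradford. SOD activity measured by the Beyer–Fridovich method. IC50 from inhibition curves by nonlinear regression. Mean of three independent determinations ± standard deviation.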

Data set [10] can be described thus: Genotoxicity in Salmonella typhimurium TA1535 harboring pSK1002 assessed as survival at 0.001 mg/ml in presence of Sprague-Dawley rat liver S9 fraction metabolic activation by SOS/umu assay relative to control. In kind it is toxicity, subcellular. Conditions: salmonella enterica subsp. enterica serovar typhimurium, read-out: Survival. The method, boiled down:
(§4)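 Salmonella typhimurium TA1535/pSK1002 was exposed to compounds at several concentrations with or without S9 mix, and bacterial survival % was measured. β-galactosidase induction was measured colorimetrically with ONPG substrate. Genotoxicity was counted where IF ≥ 2 at ≥80% survival; runs were valid if positive controls reached IF ≥ 2.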

Data set [11] in a line: Genotoxicity in Salmonella typhimurium TA1535 harboring pSK1002 assessed as survival at 0.001 mg/ml in absence of Sprague-Dawley rat liver S9 fraction metabolic activation by SOS/umu assay relative to control. The data set is classed as toxicity. The note with it: salmonella enterica subsp. enterica serovar typhimurium, read-out: Survival. The method in brief: as §4
Data set [12] has as its target Superoxide dismutase [Cu-Zn] (Homo sapiens, UniProt P00441). Nature of the data set: Inhibition of human erythrocyte CuZn-SOD. The method in brief: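 Commercial human erythrocyte CuZn-SOD. Activity measured by the Beyer–Fridovich method, tested up to 50 µM.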
Data set [13] can be described thus: Genotoxicity in Salmonella typhimurium TA1535 harboring pSK1002 assessed as umu gene induction at 0.008 mg/ml in presence of Sprague-Dawley rat liver S9 fraction metabolic activation by SOS/umu assay relative to control. The data set is classed as toxicity, subcellular. Conditions: salmonella enterica subsp. enterica serovar typhimurium, read-out: FC. The method in brief: as §2

Data set [14] in a line: Genotoxicity in Salmonella typhimurium TA1535 harboring pSK1002 assessed as survival at 0.063 mg/ml in absence of Sprague-Dawley rat liver S9 fraction metabolic activation by SOS/umu assay relative to control. In kind it is toxicity. Conditions: salmonella enterica subsp. enterica serovar typhimurium, read-out: Survival. The method in brief:
as §3

A short description of data set [15]: Toxicity in BALB/c mouse infected with Trypanosoma cruzi MHOM/Pe/2011/Arequipa;DTU 5 bloodstream trypomastigote assessed as decrease in serum creatine kinase muscle to brain ratio level in acute phase at 20 mg/kg/day, po administered for 5 consecutive days starting from day 8 post infection and measured on day 100 post infection by biochemical analysis relative to control. The data set is classed as organism-based. Further details: scale not given: the % may be the effect or the level left. The note with it: in vivo. The method in brief: as §1

Data set [16] is described as follows: Toxicity in BALB/c mouse infected with Trypanosoma cruzi MHOM/Pe/2011/Arequipa;DTU 5 bloodstream trypomastigote assessed as decrease in serum total bilirubin level in chronic phase at 20 mg/kg/day, po administered for 5 consecutive days starting from day 70 post infection measured on day 100 post infection relative to control. The data set is classed as organism-based. Further details: scale not given: the % may be the effect or the level left. Conditions: in vivo. The method, boiled down: as §1

The nature of data set [17]: Toxicity in BALB/c mouse infected with Trypanosoma cruzi MHOM/Pe/2011/Arequipa;DTU 5 bloodstream trypomastigote assessed as change in serum total bilirubin level in acute phase at 20 mg/kg/day, po administered for 5 consecutive days starting from day 8 post infection and measured on day 100 post infection by biochemical analysis relative to control. The data set is classed as organism-based. The note with it: in vivo. The method, boiled down: as §1

Data set [18] in a line: Toxicity in BALB/c mouse infected with Trypanosoma cruzi MHOM/Pe/2011/Arequipa;DTU 5 bloodstream trypomastigote assessed as decrease in serum urea level in acute phase at 20 mg/kg/day, po administered for 5 consecutive days starting from day 8 post infection and measured on day 100 post infection by biochemical analysis relative to control. Further details: scale not given: the % may be the effect or the level left. Conditions: in vivo. The data set is classed as organism-based. The method in brief:
as §1

Superoxide dismutase [Cu-Zn], sequence (P00441 whole entry): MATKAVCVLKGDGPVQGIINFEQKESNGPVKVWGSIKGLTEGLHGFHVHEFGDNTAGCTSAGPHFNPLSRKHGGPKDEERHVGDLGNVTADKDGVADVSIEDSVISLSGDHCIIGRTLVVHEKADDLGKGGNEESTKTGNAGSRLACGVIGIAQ

As for `O=C(CCN1CCN(c2ccc(C(F)(F)F)cc2)CC1)c1ccc(O)cc1`, the Activity entry in data set [1] is reported as “<= 10%”; in data set [4], “<= 30%”; in data set [6] it was “<= 30%”; in data set [15], “<= 30%”. In [2], the fold induction at 0.004 mg/ml amounted to 0.77. For the same compound, the fold induction at 0.008 mg/ml was 0.75 in data set [3] and 0.83 in data set [13]. Further, the Ratio in the data set with Trypanosoma cruzi is given as 7%. Moreover, in [5], the viability at 0.031 mg/ml is 107%. The viability at 0.25 mg/ml in [7] is 149%. Besides, the viability at 0.063 mg/ml was determined as 92.9% in data set [8] and 117% in data set [14]. For the same compound, the IC50 in data set [9] was 4.3 µM; in data set [12] it was over 50 µM. The viability at 0.001 mg/ml worked out at 106% in data set [10] and 114% in data set [11].

Turning to `O=C(CCN1CCN(c2ccc(Cl)cc2)CC1)c1ccc(O)cc1`, the Activity entry in [1] was “<= 10%”; in data set [16] it was “<= 10%”; in data set [17] it was over 10%; in data set [18] it was “<= 10%”; in data set [15], “<= 20%”. Besides, in data set [2], the fold induction at 0.004 mg/ml is 0.71. Further, the values for the fold induction at 0.008 mg/ml in [3] and in data set [13] were 0.71 and 0.77, respectively. In data set [5], the viability at 0.031 mg/ml stood at 102%. In data set [7], the viability at 0.25 mg/ml stood at 152%. Also, the viability at 0.063 mg/ml in data set [8] stood at 86.7%; in data set [14] it was 125%. For the same compound, the IC50 in data set [9] is 3.9 µM; in [12], over 50 µM. Besides, the viability at 0.001 mg/ml is 106% in data set [10] and 104% in [11].

For the compound `O=C(Cn1ccnc1[N+](=O)[O-])NCc1ccccc1` [BENZNIDAZOLE], the Activity entry was “<= 10%” in [16]; “<= 10%” in [4]; “<= 10%” in [6]; over 10% in data set [17]; “<= 20%” in [18]. In addition, the Ratio in the data set with Trypanosoma cruzi is reported as 18%.

One may read the IC50 as the concentration that inhibits the measured activity by half.
